Laboratory results published in ChEMBL document CHEMBL1157314, “Antibacterial, partially acetylated oligorhamnosides from Cleistopholis patens” (2006).
≈ marks a conversion by molar mass, not a printed value. Calls of active or inactive are those of the source. The rule behind the calls is not given here.

Legend:
Format in all cases: functional
Staphylococcus aureus [1] = test: Antibacterial activity against methicillin-resistant Staphylococcus aureus ATCC 33591 after 24 hrs by broth microdilution method; conditions: for MIC: ATCC 33591, 24 h
In short: (§1)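 Broth microdilution following NCCLS M7-A6 (2003), with inoculum at the recommended densities. Isolates were placed into panel wells with an autoinoculator and grown in cation-adjusted Mueller-Hinton broth at 35°C in ambient air for overnight to 24 h. Panels were read by eye, and the MIC was taken as no visible growth.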

Staphylococcus aureus [2] = test: Antibacterial activity against methicillin-resistant Staphylococcus aureus 78-13607A after 24 hrs by broth microdilution method; in short: as §1
Enterococcus faecalis [3] = test: Antibacterial activity against linezolid-resistant Enterococcus faecalis 15-5341 isolate after 24 hrs by broth microdilution method; in short: as §1
Streptococcus pneumoniae [4] = test: Antibacterial activity against erythromycin and clindamycin-resistant Streptococcus pneumoniae 4-38B isolate after 24 hrs by broth microdilution method; in short: as §1
Streptococcus pneumoniae [5] = test: Antibacterial activity against penicillin-resistant Streptococcus pneumoniae 33-50B isolate after 24 hrs by broth microdilution method; in short: as §1
Staphylococcus [6] = test: Antibacterial activity against quinupristin/dalfopristin-resistant coagulase negative Staphylococcus 90-10840A isolate after 24 hrs by broth microdilution method; in short: as §1
Corynebacterium jeikeium = test: Antibacterial activity against Corynebacterium jeikeium 15-196A isolate after 24 hrs by broth microdilution method
In short: (§2)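 Broth microdilution following NCCLS M7-A6 (2003) inocula; isolates transferred aseptically into panel wells with an autoinoculator; cation-adjusted Mueller-Hinton broth; incubated overnight to 24 h at 35°C in ambient air; panels read by eye, MIC taken as lowest concentration with no visible growth.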

Streptococcus [7] = test: Antibacterial activity against erythromycin-resistant and clindamycin-susceptible beta-haemolytic sStreptococcus 109-820D isolate after 24 hrs by broth microdilution method; in short: as §1
Streptococcus [8] = test: Antibacterial activity against multidrug-resistant viridans group Streptococcus 58-1602D isolate after 24 hrs by broth microdilution method; in short: as §1
Streptococcus [9] = test: Antibacterial activity against levafloxacin-resistant viridans group Streptococcus 107-6380A isolate after 24 hrs by broth microdilution method; in short: as §1
Enterococcus faecalis [10] = test: Antibacterial activity against gentamycin and streptomycin-resistant Enterococcus faecalis 39-11D isolate after 24 hrs by broth microdilution method; in short: as §1
Bacillus sp. [11] = test: Antibacterial activity against erythromycin-resistant Bacillus sp. 32-2406A isolate after 24 hrs by broth microdilution method; conditions: Bacillus sp. (in: firmicutes); in short: as §1
Streptococcus [12] = test: Antibacterial activity against linezolid-resistant viridans group Streptococcus 27-2832A isolate after 24 hrs by broth microdilution method; in short: as §1
Streptococcus mitis = test: Antibacterial activity against penicillin-resistant Streptococcus mitis 61-2900C isolate after 24 hrs by broth microdilution method; in short: as §1
Streptococcus pneumoniae [13] = test: Antibacterial activity against penicillin-intermediate resistant Streptococcus pneumoniae ATCC 49619 after 24 hrs by broth microdilution method; conditions: ATCC 49619, 24 h; in short: as §1
Streptococcus [14] = test: Antibacterial activity against mupirocin-resistant viridans group sStreptococcus 32-2395A isolate after 24 hrs by broth microdilution method; in short: as §1
Streptococcus [15] = test: Antibacterial activity against levofloxacin-resistant beta-haemolytic sStreptococcus 19-756A isolate after 24 hrs by broth microdilution method; in short: as §1
Staphylococcus [16] = test: Antibacterial activity against mupirocin-resistant coagulase negative Staphylococcus 63-18A isolate after 24 hrs by broth microdilution method; in short: as §1
Bacillus sp. [17] = test: Antibacterial activity against tetracycline-resistant Bacillus sp. 107-1461D isolate after 24 hrs by broth microdilution method; conditions: Bacillus sp. (in: firmicutes); in short: as §1
Staphylococcus [18] = test: Antibacterial activity against coagulase negative linezolid-resistant Staphylococcus 82-1645A isolate after 24 hrs by broth microdilution method; in short: as §1
Streptococcus pneumoniae [19] = test: Antibacterial activity against erythromycin-resistant and clindamycin-susceptible Streptococcus pneumoniae 35-405B isolate after 24 hrs by broth microdilution method; in short: as §1
Streptococcus pneumoniae [20] = test: Antibacterial activity against levofloxacin-resistant Streptococcus pneumoniae 2-2784A isolate after 24 hrs by broth microdilution method; in short: as §1
Streptococcus pneumoniae [21] = test: Antibacterial activity against multidrug resistant Streptococcus pneumoniae 68-2307B isolate after 24 hrs by broth microdilution method; in short: as §1
Pseudomonas aeruginosa = test: Antibacterial activity against sPseudomonas aeruginosa ATCC 27853 after 24 hrs by broth microdilution method; conditions: ATCC 27853, 24 h; in short: as §2
Escherichia coli = test: Antibacterial activity against sEscherichia coli ATCC 25922 after 24 hrs by broth microdilution method; conditions: ATCC 25922, 24 h; in short: as §2
Enterococcus faecalis [22] = test: Antibacterial activity against ampicillin and vancomycin-susceptible Enterococcus faecalis ATCC 29212 after 24 hrs by broth microdilution method; conditions: ATCC 29212, 24 h; in short: as §1
Bacillus sp. [23] = test: Antibacterial activity against trimethoprim/sulfamethaxazole-resistant Bacillus sp. 67-1057A isolate after 24 hrs by broth microdilution method; conditions: Bacillus sp. (in: firmicutes); in short: as §1
[24] = system: Staphylococcus haemolyticus; test: Antibacterial activity against oxacillin-resistant Staphylococcus haemolyticus 107-1240C isolate after 24 hrs by broth microdilution method; in short: as §1
Enterococcus faecalis [25] = test: Antibacterial activity against vancomycin-resistant Enterococcus faecalis 82-876D with vanB phenotype isolate after 24 hrs by broth microdilution method; in short: as §1
Streptococcus pyogenes = test: Antibacterial activity against erythromycin-resistant Streptococcus pyogenes 91-8747 isolate after 24 hrs by broth microdilution method; in short: as §1
Streptococcus [26] = test: Antibacterial activity against erythromycin and clindamycin-resistant beta-haemolytic sStreptococcus 91-526D isolate after 24 hrs by broth microdilution method; in short: as §1
Enterococcus faecalis [27] = test: Antibacterial activity against vancomycin-resistant Enterococcus faecalis 48-22D isolate with vanA phenotype after 24 hrs by broth microdilution method; in short: as §1

For `CC(=O)NC[C@H]1CN(c2ccc(N3CCOCC3)c(F)c2)C(=O)O1`, the Activity (Staphylococcus aureus [1]) was “Active” and the Activity (Staphylococcus aureus [2]) was “Active”.

`O=C(N[C@H](CO)[C@H](O)c1ccc([N+](=O)[O-])cc1)C(Cl)Cl` [CHLORAMPHENICOL] showed an MIC (Staphylococcus aureus [1]) of over 16 µg/mL.

Work on `CCC[C@@H]1C[C@@H](C(=O)N[C@@H]([C@H]2O[C@H](SC)[C@H](O)[C@@H](O)[C@H]2O)[C@H](C)Cl)N(C)C1` [CLINDAMYCIN] yielded an MIC (Staphylococcus aureus [1]) of over 8 µg/mL and an MIC (Staphylococcus aureus [2]) of 0.12 µg/mL (≈ 0.282 µM).

Work on `CN(C)[C@@H]1C(O)=C(C(N)=O)C(=O)[C@@]2(O)C(O)=C3C(=O)c4c(O)cccc4[C@@](C)(O)[C@H]3C[C@@H]12` [TETRACYCLINE] yielded an MIC (Staphylococcus aureus [1]) of over 8 µg/mL and an MIC (Staphylococcus aureus [2]) of at most 16 µg/mL.

Compound `CC[C@H]1OC(=O)[C@H](C)[C@@H](O[C@H]2C[C@@](C)(OC)[C@@H](O)[C@H](C)O2)[C@H](C)[C@@H](O[C@@H]2O[C@H](C)C[C@H](N(C)C)[C@H]2O)[C@](C)(O)C[C@@H](C)C(=O)[C@H](C)[C@@H](O)[C@]1(C)O` [ERYTHROMYCIN] has an MIC (Staphylococcus aureus [1]) of over 8 µg/mL and an MIC (Staphylococcus aureus [2]) of 0.25 µg/mL (≈ 0.341 µM).

Work on `CN[C@H](CC(C)C)C(=O)N[C@H]1C(=O)N[C@@H](CC(N)=O)C(=O)N[C@H]2C(=O)N[C@H]3C(=O)N[C@H](C(=O)N[C@H](C(=O)O)c4cc(O)cc(O)c4-c4cc3ccc4O)[C@H](O)c3ccc(c(Cl)c3)Oc3cc2cc(c3O[C@@H]2O[C@H](CO)[C@@H](O)[C@H](O)[C@H]2O[C@H]2C[C@](C)(N)[C@H](O)[C@H](C)O2)Oc2ccc(cc2Cl)[C@H]1O` [VANCOMYCIN] yielded an MIC (Enterococcus faecalis [3]) of 0.5 µg/mL (≈ 0.345 µM), an MIC (Streptococcus pneumoniae [4]) of 0.5 µg/mL (≈ 0.345 µM) and an MIC (Streptococcus pneumoniae [5]) of 1 µg/mL (≈ 0.69 µM). It also gave an MIC (Staphylococcus [6]) of 0.5 µg/mL (≈ 0.345 µM), an MIC (Corynebacterium jeikeium) of 1 µg/mL (≈ 0.69 µM) and an MIC (Streptococcus [7]) of 0.5 µg/mL (≈ 0.345 µM). It also gave an MIC (Streptococcus [8]) of 0.5 µg/mL (≈ 0.345 µM), an MIC (Streptococcus [9]) of 0.5 µg/mL (≈ 0.345 µM) and an MIC (Enterococcus faecalis [10]) of 0.5 µg/mL (≈ 0.345 µM). The MIC (Bacillus sp. [11]) was 0.5 µg/mL (≈ 0.345 µM), the MIC (Streptococcus [12]) was 0.5 µg/mL (≈ 0.345 µM) and the MIC (Streptococcus mitis) was 1 µg/mL (≈ 0.69 µM). For the same compound, the MIC (Streptococcus pneumoniae [13]) was 1 µg/mL (≈ 0.69 µM), the MIC (Streptococcus [14]) was 0.5 µg/mL (≈ 0.345 µM) and the MIC (Streptococcus [15]) was 0.5 µg/mL (≈ 0.345 µM). The MIC (Staphylococcus [16]) was 0.5 µg/mL (≈ 0.345 µM), the MIC (Bacillus sp. [17]) was 0.5 µg/mL (≈ 0.345 µM) and the MIC (Staphylococcus [18]) was 0.5 µg/mL (≈ 0.345 µM). For the same compound, the MIC (Streptococcus pneumoniae [19]) was 0.5 µg/mL (≈ 0.345 µM), the MIC (Streptococcus pneumoniae [20]) was 0.5 µg/mL (≈ 0.345 µM) and the MIC (Streptococcus pneumoniae [21]) was 0.5 µg/mL (≈ 0.345 µM). The MIC (Pseudomonas aeruginosa) was 1 µg/mL (≈ 0.69 µM), the MIC (Escherichia coli) was 1 µg/mL (≈ 0.69 µM) and the MIC (Enterococcus faecalis [22]) was 1 µg/mL (≈ 0.69 µM). For the same compound, the MIC (Bacillus sp. [23]) was 0.5 µg/mL (≈ 0.345 µM), the MIC [24] was 1 µg/mL (≈ 0.69 µM) and the MIC (Enterococcus faecalis [25]) was 0.5 µg/mL (≈ 0.345 µM). For the same compound, the MIC (Streptococcus pyogenes) was 1 µg/mL (≈ 0.69 µM), the MIC (Streptococcus [26]) was 0.5 µg/mL (≈ 0.345 µM) and the MIC (Enterococcus faecalis [27]) was 0.5 µg/mL (≈ 0.345 µM).

In the case of `CO[C@H]1/C=C/O[C@@]2(C)Oc3c(C)c(O)c4c(O)c(c(/C=N/N5CCN(C)CC5)c(O)c4c3C2=O)NC(=O)/C(C)=C\C=C\[C@H](C)[C@H](O)[C@@H](C)[C@@H](O)[C@@H](C)[C@H](OC(C)=O)[C@@H]1C` [RIFAMPIN], the MIC (Staphylococcus aureus [1]) is reported as at most 0.25 µg/mL and the MIC (Staphylococcus aureus [2]) is reported as at most 0.25 µg/mL.
